Where two headings read alike, the source gives them in different places. Blank lines part the entries; values can stand above or below the molecule they belong to. Positions of bridges follow the written chain, without caps; N, C: chain ends. No end group written: not given here.
Key:
human MC4R = human MC4R (Homo sapiens, UniProt P32245); assay: Competitive; assay type: binding
In short: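 Intact HEK293T cells transiently transfected (calcium phosphate) with human MC4R, harvested 20 h later, in L*R binding buffer at 10,000–70,000 cells/well. […] Washed, DELFIA enhancement, time-resolved fluorescence. Three independent experiments in duplicate.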

MC1R [1] = target: T1, MC1R (Homo sapiens, UniProt Q01726); assay: Competitive; assay type: binding
In short: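 Intact HEK 293T cells were transiently transfected with a human MC1R construct (calcium phosphate), harvested after 20 h and plated at 10,000–70,000 cells/well in binding buffer. Eu-NDP-MSH ([…]) plus 3-fold dilutions of test peptide (9.0×10−6M to 4.6×10−10M) were incubated for 2 h at 37°C. Read-out was time-resolved fluorescence. Tracer Kd came from saturation binding. Three independent experiments, in duplicate.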

MC1R [2] = target: T1, MC1R; details: cited from earlier work
[3] = system: Melan-a cells (MC1R activation); details: ref Candille et al., 2007; cited from earlier work
Adult male Wistar rats = assay: AgRP-induced weight gain in free-feeding rats, ICV injection; assay type: in vivo, rat
In short: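 Adult male Wistar rats, housed individually on a 12-12h light:dark cycle with chow. Third-ventricle cannula implanted under isoflurane, recovery ≥7 days, placement verified by a plasma glucose rise after ICV 5-thio-D-glucose. ICV pre-treatment with vehicle or test peptide, then 1 h later AgRP (0.01 nmol) or vehicle; n=8–10/group. Body weight gain followed over 5 days.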

MC1R [4] = target: T1, MC1R; details: read-out: MC1R Ki; ref Kiefer et al., 1998; cited from earlier work

T1 sequence (Q01726 whole entry): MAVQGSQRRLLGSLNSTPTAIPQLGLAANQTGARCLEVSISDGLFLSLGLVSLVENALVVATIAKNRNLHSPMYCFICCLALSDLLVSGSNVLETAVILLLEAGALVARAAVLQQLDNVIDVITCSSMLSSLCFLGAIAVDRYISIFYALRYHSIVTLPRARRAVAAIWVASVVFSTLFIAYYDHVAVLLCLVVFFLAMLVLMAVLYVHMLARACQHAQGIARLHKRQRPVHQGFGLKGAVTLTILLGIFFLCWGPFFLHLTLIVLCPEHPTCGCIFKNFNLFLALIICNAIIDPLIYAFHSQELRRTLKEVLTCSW
Sequence of human MC4R (P32245 whole entry): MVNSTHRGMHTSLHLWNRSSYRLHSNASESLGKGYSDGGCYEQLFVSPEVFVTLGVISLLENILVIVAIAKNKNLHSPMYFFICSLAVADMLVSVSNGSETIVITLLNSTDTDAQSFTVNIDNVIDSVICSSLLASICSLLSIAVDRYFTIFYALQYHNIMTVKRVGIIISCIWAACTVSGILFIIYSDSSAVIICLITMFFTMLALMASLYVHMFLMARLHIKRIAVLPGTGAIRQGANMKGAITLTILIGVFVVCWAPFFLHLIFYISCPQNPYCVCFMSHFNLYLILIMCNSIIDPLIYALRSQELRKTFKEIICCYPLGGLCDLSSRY

Ki (human MC4R): 206 nM | Ki (MC1R [1]): 243 nM
Molecule: GIINTLQKYYCRVRGGRSAVLSSLPKEEQIGKSSTRGRKCSRRKK-NH2 (disulfide 11-40) [CysT-V]

Molecule: Asip (from UniProt P42127)
Ki (MC1R [2]): 2.6 nM

Molecule: canine β-defensin 103 [CBD103]
effect on cAMP levels in Melan-a cells [3]: neither CBD103 ([Candille et al., 2007]) nor HBD3 (Figure S1A) stimulate or reduce cAMP levels

Molecule: Agouti-related protein (SPRRCVRLHESCLGQQVPCCDPCATCYCRFFNAFCYCRKLGTATNLCSRT; UniProt P56473 82-131, looked up) [AgRP]
effect on body weight (energy balance response) (Adult male Wistar rats; ICV 0.01 nmol (submaximal dose)): increased weight gain | effect on food intake in the first 24 hours (Adult male Wistar rats; ICV 0.01 nmol, data not shown): no detectable effect on food intake

Ki (MC1R [1]): > 5000 nM
Molecule: GIINTLQKYYSRVRGGRSAV-NH2 [N-term Truncate]

Ki (human MC4R): 436 nM | Ki (MC1R [1]): 297 nM
Molecule: GIINTLQKYYSRVRGGRSAVLSSLPKEEQIGKSSTRGRKSSRRKK-NH2 [Cys->Ser]

B1: RFF→AFF mutation in Asip: Asip mutant with RFF motif changed to AFF, literature value (protein)
chain: HLALEETLGDDRSLRSNSSMNSLDFSSVSIVALNKKSKKISRKEAEKRKRSSKKKASMKKVARPPPPSPCVATRDSCKPPAPACCDPCASCQCAFFGSACTCRVLNPNC
Ki (MC1R [4]): > 1900 nM

Source: paper PMC3714013 (Chemistry & biology, 2013)
